Several values for one entry are separate records, joined by “and”; a condition that tells them apart may be missing. Equal entries are not always repeated. Where two headings read alike, the source gives them in different places. Marks after values point to notes of the source that are not given here.
What was measured:
[1] = Pharmacokinetics after intravenous administration to rats; assay type: in vivo, male Sprague-Dawley rats; conditions: rat; for MRT / Vd / clearance / half-life / AUC(0-inf): male, Sprague-Dawley; for AUC(0-inf): AUC0-∞
Summary of the method: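 Male Sprague-Dawley rats (250–300 g) with jugular vein cannulae, fed antioxidant-free AIN-76A diet and acclimatized 3 days. Single i.v. dose of 10 or 20 mg/kg via cannula in Cremophor EL/tween-80/ethanol/water (2:1:1:6). Blood (200 μL) sampled from 2 min to 36 h; plasma stored at −80°C and assayed by HPLC-UV. Non-compartmental analysis: log-linear trapezoidal AUC, CL = Dose/AUC0-∞, MRT = AUMC0-∞/AUC0-∞.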

Blood cell partitioning = assay type: in vitro ADME; conditions: rat, fresh pooled rat blood
Summary of the method: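 Fresh pooled rat blood spiked 1:100 with test compound in methanol (final 10 μg/mL). Incubated 2 h at 37°C in a shaking water bath. Plasma separated at once by centrifugation and assayed by HPLC-UV to give the blood-to-plasma concentration ratio (CB/CP). Run in triplicate.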

[2] = Pharmacokinetics after oral administration to rats; assay type: in vivo, male Sprague-Dawley rats; conditions: rat; for Cmax / AUC(0-inf) / MRT / half-life: male, Sprague-Dawley, po
[3] = assay type: in vivo, Nrf2 wild type C57BL/6J (+/+) mice; conditions: for AUC / Cmax / MRT / Tmax: male, C57BL/6J, mouse, plasma
Summary of the method: (§1)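 Age-matched male C57BL/6J mice, Nrf2 (+/+) or (−/−), 10–15 weeks old, on AIN-76A diet from 3 days before dosing. Dosed 500 mg/kg by oral gavage after an overnight fast, or 100 mg/kg i.p.; vehicle Cremophor EL/tween-80/ethanol/water (2:1:1:6). Composite sampling by heart puncture from 2 min (i.p. only) or 7.5 min to 36 h, three mice per time point. Non-compartmental analysis; t1/2 = ln2/kel from terminal slope.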

[4] = assay type: in vivo, Nrf2 knockout C57BL/6J (−/−) mice; conditions: for AUC0-∞ /Dose: Nrf2(−/−) mice; for AUC, folds increase: Nrf2(−/−) vs Nrf2(+/+) mice; for AUC / Cmax / MRT / Tmax / half-life: male, C57BL/6J, mouse, plasma
Summary of the method: as §1

[5] = p.o. 250 mg/kg, regular emulsion

Structure (SMILES): O=C(CC(=O)c1ccccc1)c1ccccc1 [DBM, 1,3-Diphenyl-1,3-propanedione]
- MRT ([1]; plasma, iv, 10 mg/kg): 10.4 ± 3.33 h
- Vd ([1]; plasma, iv, 10 mg/kg): 6.75 ± 1.85 L/kg
- clearance ([1]; plasma, iv, 10 mg/kg): 11.8 mL/min/kg
- half-life ([1]; plasma, iv, 10 mg/kg): 864 ± 300 min
- AUC(0-inf) ([1]; plasma, iv, 10 mg/kg, i.v. 10 mg/kg): 16500 ± 7850 ng·h/mL
- MRT ([1]; plasma, iv, 20 mg/kg): 10.2 ± 6.1 h
- Vd ([1]; plasma, iv, 20 mg/kg): 7.35 ± 4.26 L/kg
- clearance ([1]; plasma, iv, 20 mg/kg): 12 mL/min/kg
- half-life ([1]; plasma, iv, 20 mg/kg): 720 ± 320 min
- AUC(0-inf) ([1]; plasma, iv, 20 mg/kg, i.v. 20 mg/kg): 27900 ± 2400 ng·h/mL
- clearance ([1]; whole blood, intravenous, 10 mg/kg): ~12.7 mL/min/kg
- AUC0-∞ /Dose ([1]; i.v. 10 mg/kg, 10 mg/kg): 1.65 (μg·h/mL)/(mg/kg) and 1.65 ± 0.79 (μg·h/mL)/(mg/kg)
- AUC0-∞ ([1]; i.v. 20 mg/kg, 20 mg/kg): 28.0 ± 2.40 µg·h/mL
- AUC0-∞ /Dose ([1]; i.v. 20 mg/kg, 20 mg/kg): 1.40 (μg·h/mL)/(mg/kg) and 1.40 ± 0.12 (μg·h/mL)/(mg/kg)
- blood plasma ratio at 2 h, 10 μg/mL (Blood cell partitioning): 0.93 ± 0.19
- Cmax ([2]; in vivo, 250 mg/kg): 2880 ± 740 ng/mL
- AUC(0-inf) ([2]; plasma, 10 mg/kg): 2250 ± 330 ng·h/mL
- Cmax ([2]; plasma, 10 mg/kg): 340 ± 40 ng/mL
- MRT ([2]; plasma, 10 mg/kg): 7.6 ± 2.3 h
- half-life ([2]; plasma, 10 mg/kg): 660 ± 180 min
- AUC(0-inf) ([2]; plasma, 50 mg/kg): 9460 ± 1620 ng·h/mL
- Cmax ([2]; plasma, 50 mg/kg): 1500 ± 410 ng/mL
- MRT ([2]; plasma, 50 mg/kg): 9.4 ± 2 h
- half-life ([2]; plasma, 50 mg/kg): 558 ± 120 min
- AUC(0-inf) ([2]; plasma, 250 mg/kg): 30400 ± 6890 ng·h/mL
- Cmax ([2]; plasma, 250 mg/kg): 3020 ± 660 ng/mL
- MRT ([2]; plasma, 250 mg/kg): 12 ± 4.3 h
- half-life ([2]; plasma, 250 mg/kg): 660 ± 480 min
- AUC0-∞ /Dose ([2]; p.o. 10 mg/kg, regular emulsion): 0.225 ± 0.033 (μg·h/mL)/(mg/kg)
- Ka (absorption rate constant) ([2]; p.o. 50 mg/kg, regular emulsion, Gastroplus three-compartment fitting): 0.029 ± 0.046 h⁻¹
- AUC0-∞ /Dose [2, 5]: 0.122 ± 0.027 ^a (μg·h/mL)/(mg/kg)
- fraction absorbed in GIT (deconvolution analysis) [2, 5]: 10.8%
- Tmax ([2]; p.o. 250 mg/kg, regular emulsion, 250 mg/kg): 4.0 ± 2.0 h
- AUC0-∞ /Dose ([3]; Nrf2(+/+) mice, i.p. 100 mg/kg): 0.096 (μg·h/mL)/(mg/kg)
- AUC0-∞ /Dose ([3]; Nrf2(+/+) mice, p.o. 500 mg/kg): 0.129 (μg·h/mL)/(mg/kg)
- Apparent terminal t1/2 ([3]; Nrf2(+/+) mice, p.o. 500 mg/kg, 500 mg/kg): 6.09 h
- AUC ([3]; ip, 100 mg/kg): 9620 ng·h/mL
- Cmax ([3]; ip, 100 mg/kg): 4560 ng/mL
- MRT ([3]; ip, 100 mg/kg): 2.76 h
- Tmax ([3]; ip, 100 mg/kg): 15 min
- AUC ([3]; po, 500 mg/kg): 64600 ng·h/mL
- Cmax ([3]; po, 500 mg/kg): 23200 ng/mL
- MRT ([3]; po, 500 mg/kg): 4.73 h
- Tmax ([3]; po, 500 mg/kg): 15 min
- peak plasma concentration ([3]; mice, i.p. 100 mg/kg, genotype not given, context Nrf2(+/+)): 20.4 µM
- AUC0-∞ /Dose ([4]; i.p. 100 mg/kg): 0.221 (μg·h/mL)/(mg/kg)
- AUC0-∞ /Dose ([4]; p.o. 500 mg/kg): 0.171 (μg·h/mL)/(mg/kg)
- AUC, folds increase ([4]; i.p. 100 mg/kg): 2.3 fold
- AUC, folds increase ([4]; p.o. 500 mg/kg): 1.3 fold
- apparent terminal half-life, fold increase ([4]; Nrf2 knockout vs wild type mice, i.p. 100 mg/kg): 2 fold
- AUC ([4]; ip, 100 mg/kg): 22100 ng·h/mL
- Cmax ([4]; ip, 100 mg/kg): 6860 ng/mL
- MRT ([4]; ip, 100 mg/kg): 5.15 h
- Tmax ([4]; ip, 100 mg/kg): 15 min
- half-life ([4]; ip, 100 mg/kg): 302 min
- AUC ([4]; po, 500 mg/kg): 85600 ng·h/mL
- Cmax ([4]; po, 500 mg/kg): 17400 ng/mL
- MRT ([4]; po, 500 mg/kg): 6.36 h
- Tmax ([4]; po, 500 mg/kg): 15 min
- half-life ([4]; po, 500 mg/kg): 511 min
